Laboratory results published in ChEMBL document CHEMBL1143981, “Exploring the potential of 3'-O-carboxy esters of thymidine as inhibitors of ribonuclease A and angiogenin” (Bioorg Med Chem, 2008).
Activity calls are given as the source filed them. The calls are words filed in the database; no cut-off is given here.

Columns and labels:
Ribonuclease pancreatic = assay: Activity at RNase A
How it was run: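 Spectrophotometric kinetics with 2',3'-cCMP substrate in oligo(vinylsulfonic acid)-free 0.1 M Mes–NaOH, pH 6.0, with 0.1 M NaCl. RNase A was at 10 µM. Substrate ranged 0.14–0.28 mM with inhibitor 0–6.7 µM, or 0.13–0.25 mM with inhibitor 0–62 µM, depending on compound. Inhibition constants came from initial velocities via Eadie–Hofstee plots (V vs V/[S]), using the slopes.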

[1] = Inhibition of RNase A by precipitation assay
How it was run: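 Yeast tRNA substrate (0.1 mg) in 0.1 M Tris–HCl, pH 7.5, with 5 mM EDTA and 10 µg HSA, 50 µl final. Enzyme (0.2 µM solution) was preincubated with inhibitor (225 µM solution) before addition. Reaction ran at 37 °C for 30 min. It was quenched with ice-cold 1.14 N perchloric acid containing 6 mM uranyl acetate, held on ice 30 min, then centrifuged at 4 °C.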

[2] = target: T1, Ribonuclease pancreatic (Homo sapiens) (UniProt P07998); assay: Inhibition of RNase A assessed as tRNA degradation by agarose-gel based assay
T1 sequence (whole entry): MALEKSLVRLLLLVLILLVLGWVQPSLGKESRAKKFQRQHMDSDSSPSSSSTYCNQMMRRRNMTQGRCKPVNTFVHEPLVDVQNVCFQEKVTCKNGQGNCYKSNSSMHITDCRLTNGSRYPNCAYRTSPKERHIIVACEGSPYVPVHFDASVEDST
How it was run: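 RNase A (0.66 µM solution) was preincubated 6 h with 1.5 mM inhibitor solution, 50 µl total. An aliquot was then mixed with yeast tRNA (5.0 mg/ml, freshly dissolved in RNase-free water) for 30 min. Samples ran on 1.1% agarose, and undegraded tRNA was visualized by ethidium bromide staining under UV.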

Ki (Ribonuclease pancreatic) [µM] | IC50 [1] [µM] | Activity [2] | Structure (SMILES)
95 | 341 | Active | Cc1cn([C@H]2C[C@H](OC(=O)c3ccccc3)[C@@H](CO)O2)c(=O)[nH]c1=O
42 | 197 | Active | CC(=O)O[C@H]1C[C@H](n2cc(C)c(=O)[nH]c2=O)O[C@@H]1CO
103 | 312 | Active | Nc1ccn([C@@H]2O[C@H](CO)[C@@H](OP(=O)(O)O)[C@H]2O)c(=O)n1
13.2 | 167 | – | Cc1cn([C@H]2C[C@H](OP(=O)(O)O)[C@@H](CO)O2)c(=O)[nH]c1=O
